# In ChEMBL document CHEMBL1153737, “Synthesis and antiprotozoal activity of 4-arylcoumarins” (Eur J Med Chem, 2010):
# Legend:
# Leishmania donovani [1] = test: Antileishmanial activity against Leishmania donovani MHOM/IN/80/DD8 amastigotes infected in human THP1 cells assessed as decrease of infected macrophages after 72 hrs by Giemsa staining; format: functional, organism-based; conditions: MHOM/IN/80/DD8, THP-1, 72 h
# Method in brief: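 THP1 monocytes (10⁵ cells/ml) differentiated to adherent macrophages with phorbol myristate acetate in complete RPMI, 48 h at 37 °C, 6% CO₂. Infected with stationary-phase promastigotes at cell:parasite ratio 1/10 for 24 h, then washed four times. Compound dilutions added in duplicate chambers for 72 h at 37 °C. Cells methanol-fixed and Giemsa-stained. Amphotericin B and DMSO controls included.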
# Leishmania donovani [2] = test: Antileishmanial activity against Leishmania donovani MHOM/IN/80/DD8 promastigotes assessed as parasite viability after 48 hrs by Alamar blue assay; format: functional, organism-based; conditions: MHOM/IN/80/DD8, 48 h
# Method in brief: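 Late log-phase promastigotes in complete RPMI (10% FCS, L-glutamine/penicillin–streptomycin) with 10% Alamar Blue and a range of compound concentrations, final DMSO <0.5%. Incubated 48 h at 27 °C. Viability read as Alamar Blue reduction by absorbance at 570 and 630 nm.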
# THP-1 = test: Cytotoxicity against human THP1 cells assessed as cell viability after 72 hrs by Alamar blue assay; format: cell-based; conditions: THP-1, 72 h
# Plasmodium falciparum = test: Antiplasmodial activity against multidrug-resistant Plasmodium falciparum W2 infected human erythrocytes after 48 hrs by flow cytometry; format: functional, organism-based; conditions: W2, 48 h
# [3] = Selectivity index, ratio of IC50 for human THP1 cells to IC50 for Leishmania donovani MHOM/IN/80/DD8 amastigotes; format: toxicity, cell-based, THP-1; conditions: read-out: Ratio IC50
# Method in brief: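 SI Ama computed as IC50 on THP1 cells divided by IC50 on intracellular L. donovani amastigotes, with amastigote IC50 taken from three independent experiments.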
# [4] = Selectivity index, ratio of IC50 for human THP1 cells to IC50 for Plasmodium falciparum W2; format: toxicity, cell-based, THP-1; conditions: read-out: Ratio IC50
compound,measurement,setting,value
COc1cc2oc(=O)cc(-c3ccc(O)cc3)c2cc1OC,IC50,Leishmania donovani [1],> 67 µM
same,IC50,Leishmania donovani [2],> 67 µM
same,IC50,THP-1,> 67 µM
same,IC50,Plasmodium falciparum,> 67 µM
COc1ccc(-c2cc(=O)oc3cc(OC)c(OC)cc23)cc1OC,IC50,Leishmania donovani [1],1.1 µM
same,selectivity ratio,[3],> 265
same,IC50,Leishmania donovani [2],> 292 µM
same,IC50,THP-1,> 292 µM
same,IC50,Plasmodium falciparum,> 117 µM
COc1ccc(-c2cc(=O)oc3ccccc23)cc1OC,IC50,Leishmania donovani [1],26.4 µM
same,selectivity ratio,[3],> 6.7
same,selectivity ratio,[4],> 14.7
same,IC50,Leishmania donovani [2],> 176 µM
same,IC50,THP-1,> 176 µM
same,IC50,Plasmodium falciparum,12 µM
COc1ccc2c(-c3ccc(OC)c(OC)c3)cc(=O)oc2c1,IC50,Leishmania donovani [1],> 25 µM
same,selectivity ratio,[4],1
same,IC50,Leishmania donovani [2],25.6 µM
same,IC50,THP-1,64 µM
same,IC50,Plasmodium falciparum,64 µM
COc1ccc2oc(=O)cc(-c3ccc(OC)c(OC)c3)c2c1,IC50,Leishmania donovani [1],5.4 µM
same,selectivity ratio,[3],> 29.6
same,IC50,Leishmania donovani [2],> 160 µM
same,IC50,THP-1,> 160 µM
same,IC50,Plasmodium falciparum,> 160 µM
COc1ccc(-c2cc(=O)oc3cc(OC)c(OC)c(OC)c23)cc1OC,IC50,Leishmania donovani [1],4.3 µM
same,selectivity ratio,[3],18.1
same,selectivity ratio,[4],3
same,IC50,Leishmania donovani [2],> 78 µM
same,IC50,THP-1,78 µM
same,IC50,Plasmodium falciparum,25.8 µM
COc1cc(-c2cc(=O)oc3cc(OC)c(OC)cc23)ccc1O,IC50,Leishmania donovani [1],30.4 µM
same,selectivity ratio,[3],> 4.5
same,selectivity ratio,[4],> 6.1
same,IC50,Leishmania donovani [2],94.2 µM
same,IC50,THP-1,> 137 µM
same,IC50,Plasmodium falciparum,22.5 µM
C[C@@H]1[C@H](O)[C@@H](C)/C=C/C=C/C=C/C=C/C=C/C=C/C=C/[C@H](O[C@@H]2O[C@H](C)[C@@H](O)[C@H](N)[C@@H]2O)C[C@@H]2O[C@](O)(C[C@@H](O)C[C@@H](O)[C@H](O)CC[C@@H](O)C[C@@H](O)CC(=O)O[C@H]1C)C[C@H](O)[C@H]2C(=O)O [AMPHOTERICIN B],IC50,Leishmania donovani [1],0.1 µM
same,selectivity ratio,[3],140
same,IC50,THP-1,14 µM
